Assay [1] relates to Rattus norvegicus. Description: Anti-allodynic activity in complete freund's adjuvant-induced rat inflammatory pain model assessed as inflammatory mechanical allodynia pretreated at 100 uM intra-cisternally administerd 30 min before CFA injection. Format: functional, organism-based. In a few lines:
(§1)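 Rats briefly anesthetized (<2 min, 2% isoflurane by mask), given intracisternal 5 μL compound (100 μM) or vehicle (saline + 1% DMSO) 30 min before subcutaneous CFA (25 μL, 2.5 mg/kg) into right vibrissa pad. Static mechanical allodynia tested with 6-g von Frey filament on face every 15 or 30 min over 120 min; allodynic score 0–4 (Vos). n=4–6 rats.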

For assay [2], the system named is Rattus norvegicus. In words: Anti-allodynic activity in constriction injury-induced rat neuropathic mechanic allodynia model assessed as inflammatory mechanical allodynia at 0.17 ug intra-cisternally administered on day 14 after injury. Conditions: dose 0.17 µg, in the assay text read “static mechanical allodynia” for “inflammatory mechanical allodynia”. In kind it is functional, organism-based. The essentials:
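Neuropathic model: infraorbital nerve chronic constriction (two loose 4/0 chromic catgut ligatures 1 mm apart, chloral hydrate 400 mg/kg i.p. anesthesia). On day 14, once stable allodynia present, intracisternal 5 μL compound (100 μM) or vehicle (saline + 1% DMSO) under brief isoflurane. Face stimulated with 6-g von Frey filament; allodynic score 0–4; n=5/group; mean ± s.e.m.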

Assay [3] addresses Mitogen-activated protein kinase 14 (Homo sapiens) (UniProt Q16539). Description: Inhibition of p38alpha MAPK (unknown origin) assessed as residual activity at 10 uM.
The subject of assay [4] is Rattus norvegicus. Description: Anti-allodynic activity in complete freund's adjuvant-induced rat inflammatory pain model assessed as inflammatory mechanical allodynia pretreated at 0.17 ug intra-cisternally administerd 30 min before CFA injection relative to control. In kind it is functional. The settings on record: dose 0.17 µg, 0.5 h. The essentials: as §1
For assay [5], the target named is Protein kinase C gamma type (Homo sapiens) (UniProt P05129). In words: Inhibition of PKC-gamma (unknown origin) assessed as residual activity at 10 uM.
Assay [6] relates to Rattus norvegicus. Description: Anti-allodynic activity in complete freund's adjuvant-induced rat inflammatory pain model assessed as inflammatory mechanical allodynia pretreated at 0.15 ug intra-cisternally administerd 30 min before CFA injection relative to control. Format: functional. The settings on record: dose 0.15 µg, 0.5 h. In a few lines: as §1
Assay [7] has as its system Rattus norvegicus. In words: Anti-allodynic activity in complete freund's adjuvant-induced rat inflammatory pain model assessed as inflammatory mechanical allodynia pretreated at 100 uM intra-cisternally administerd 30 min before CFA injection measured 120 min after CFA injection relative to control. In kind it is functional. The settings on record: 0.5 h. The essentials:
as §1

Consider 23 compounds from ChEMBL document CHEMBL4706480, “Pyridin-2(1H)one derivatives: A possible new class of therapeutics for mechanical allodynia” (Eur J Med Chem, 2020).

Active and inactive are the calls of the source. The calls are words filed in the database; no cut-off is given here. Bounds are passed on as bounds.

Chain of Mitogen-activated protein kinase 14 (Homo sapiens) (Q16539 whole entry): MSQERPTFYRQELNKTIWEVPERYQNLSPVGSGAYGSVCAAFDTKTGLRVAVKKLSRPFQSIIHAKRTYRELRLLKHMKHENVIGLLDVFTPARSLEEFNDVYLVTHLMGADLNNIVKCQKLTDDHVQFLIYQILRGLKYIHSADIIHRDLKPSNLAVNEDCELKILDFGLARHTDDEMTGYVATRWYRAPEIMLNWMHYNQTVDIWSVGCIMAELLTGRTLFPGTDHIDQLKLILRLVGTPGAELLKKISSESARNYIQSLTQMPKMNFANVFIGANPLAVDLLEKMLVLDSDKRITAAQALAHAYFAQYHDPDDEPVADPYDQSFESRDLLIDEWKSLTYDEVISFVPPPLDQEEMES

On to `O=c1[nH]cc(Nc2ccccc2)cc1-c1ccccc1Br`, for which the inhibition result in the assay with Rattus norvegicus [1] and with Rattus norvegicus [2] was “Active” throughout. Moreover, in assay [3], the Activity is 19%. Further, in the assay on Rattus norvegicus [4], the “inhibition (INH)” value amounted to 99%.

As to `O=c1[nH]cc(Nc2ccccc2)cc1-c1ccnc2ccccc12`, the inhibition entry in the assay on Rattus norvegicus [1] is “Active”.

Regarding `NC(=O)c1ccc(-c2cc(Nc3ccccc3)c[nH]c2=O)cc1`, in the assay on Rattus norvegicus [1], the inhibition entry was “Active”.

In the case of `O=c1[nH]cc(Nc2ccccc2)cc1-c1cncnc1`, in assay [5], the Activity is over 85%. The inhibition entry with Rattus norvegicus [1] was “Active”.

Take `O=c1[nH]cc(Nc2ccccc2)cc1-c1ccc(F)cc1`: the Activity in assay [5] was over 85%. For the same compound, the inhibition entry in the assay with Rattus norvegicus [1] is “Active”.

For `COC(=O)c1ccc(-c2cc(Nc3ccccc3)c[nH]c2=O)cc1`, in the assay on Rattus norvegicus [1], the inhibition entry is “Active”.

As for `O=c1[nH]cc(Nc2ccccc2)cc1-c1cccc2cccnc12`, the Activity in assay [5] is over 85%. In addition, the inhibition result in the assay with Rattus norvegicus [1] was “Active”.

As to `O=c1[nH]cc(Nc2ccccc2)cc1-c1ccc(OC(F)(F)F)cc1`, the inhibition result in the assay on Rattus norvegicus [1] was “Active”.

`Cc1ccc(-c2cc(Nc3ccccc3)c[nH]c2=O)cc1`: in the assay with Rattus norvegicus [1], the inhibition entry is “Active”.

With `O=c1[nH]cc(Nc2ccccc2)cc1-c1cccc(Cl)c1`, in the assay with Rattus norvegicus [1], the inhibition result was “Active”.

Turning to `O=c1[nH]cc(Nc2ccccc2)cc1-c1ccc(O)cc1`, the inhibition entry in the assay with Rattus norvegicus [1] was “Active”.

As for `O=c1[nH]cc(Nc2ccccc2)cc1-c1ccc(F)cc1F`, in the assay with Rattus norvegicus [1], the inhibition entry was “Active”.

In the case of `O=c1[nH]cc(Nc2ccccc2)cc1-c1ccc(C(F)(F)F)cc1`, the inhibition entry with Rattus norvegicus [1] is “Active”.

With `CC(=O)c1cccc(-c2cc(Nc3ccccc3)c[nH]c2=O)c1`, the inhibition result with Rattus norvegicus [1] was “Active”.

With `NC(=O)c1ccccc1-c1cc(Nc2ccccc2)c[nH]c1=O`, in the assay with Rattus norvegicus [1], the inhibition entry was “Active”.

For the compound `O=c1[nH]cc(Nc2ccccc2)cc1-c1ccccc1Cl`, the inhibition result in the assay with Rattus norvegicus [1] is “Active”.

On to `O=c1[nH]cc(Nc2ccccc2)cc1-c1ccccc1[N+](=O)[O-]`, for which, in the assay on Rattus norvegicus [1], the inhibition result was “Active”.

On to `CCOC(=O)c1ccccc1-c1cc(Nc2ccccc2)c[nH]c1=O`, for which, in the assay on Rattus norvegicus [1], the inhibition entry is “Active”.

On to `O=c1[nH]cc(Nc2ccccc2)cc1-c1cccc2[nH]ccc12`, for which the “inhibition (INH)” value with Rattus norvegicus [6] came to 98%. In addition, the inhibition entry in the assay with Rattus norvegicus [1] was “Active”.

In the case of `O=c1[nH]cc(Nc2ccccc2)cc1-c1c[nH]c2ccccc12`, the Activity in assay [5] was over 85%.

Regarding `O=c1[nH]cc(Nc2ccccc2)cc1-c1cccc2cnccc12`, the Activity in assay [5] is over 85%.

For the compound `O=c1[nH]cc(Nc2ccccc2)cc1-c1ccccc1`, the Activity in assay [5] was over 85%. The inhibition result with Rattus norvegicus [1] is “Active”.

Take `O=c1[nH]cc(Nc2ccccc2)cc1-c1ccncc1`: the inhibition in vivo at 100 µM with Rattus norvegicus [7] was determined as 90%. In addition, the Activity in assay [5] is over 85%. In addition, the inhibition result in the assay on Rattus norvegicus [1] is “Active”.

One may read the inhibition in vivo as how much of the control response was suppressed.
